Results on one compound are retold here after ChEMBL document CHEMBL3826914, “Selective photodepletion of malignant T cells in extracorporeal photopheresis with selenorhodamine photosensitizers” (Bioorg Med Chem, 2016).

One data set has as its system ABCB1. Briefly: Passive permeability in dog MDCK2-MDR1 cells expressing ABCB1 at 5 uM after 30 mins in presence of compound 15 by LC-MS/MS analysis. The class given is ADME, cell-based, Canis lupus familiaris, MDCK-II. The conditions noted are these: MDCK-MDR1, with compound 15 (concentration not stated), read-out: permeability. The method, boiled down: (§1)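 MDR1-transfected MDCKII cells (passage 16–42) were seeded at 50,000 cells cm^-2 on Transwell filters and used on day 6. Monolayers were rinsed in DPBS with 10^-2 M HEPES, pH 7.4, at 37 °C. They were preincubated 30 min in 4.3 mg/mL BSA/DPBSH with or without 5×10^-6 M P-gp inhibitor. 5 μM dye was added apically or basolaterally and samples taken after 1 h at 37 °C with nutation. Quantitation was by LC-MS/MS; P_passive is the mean of P_AB and P_BA under full inhibition. Mean ± SD.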
For the compound `CN1CCC(C)(C)c2cc3c(cc21)[Se]c1cc2c(cc1=C3c1ccc(C(=S)N3CCCCC3)s1)C(C)(C)CC[N+]=2C.[Cl-]`, the Papp at 0.5 h, 5 µM is < 0.1 ×10⁻⁶ cm/s.

A further data set concerns HuT78. Briefly: Phototoxicity in GFP expressing human HUT78 cells co-cultured with human PBMC cells assessed as cell survival at 7.5 x 10^-8 M preincubated 20 mins in photosensitizer media followed by growth in photosensitizer-free media for 30 mins measured 18 hrs after exposure to 5 J/cm2 irradiation by FACS analysis. The format is functional. To be noted: HuT78, light or radiation study, read-out: Survival. The gist of the method: (§2)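 Non-stimulated PBMCs from healthy donors (Ficoll-separated) were mixed 5:1 with GFP-transfected, sorted (>98%) HUT-78 cells. Cells took up 7.5×10^-8 M photosensitizer for 20 min, then spent 30 min in dye-free medium. They were exposed to 5 J cm^-2 light (600 nm LED) with rotation at 180 rpm. Survival was gated by FACS (GFP, CD3, CD4, CD8) 18 h later versus non-irradiated controls. Triplicate; mean ± SEM.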
In the case of `CN1CCC(C)(C)c2cc3c(cc21)[Se]c1cc2c(cc1=C3c1ccc(C(=S)N3CCCCC3)s1)C(C)(C)CC[N+]=2C.[Cl-]`, the viability at 0.075 µM was found to be 5.6%.

Tested on in a further data set: not listed separately
Briefly: Drug uptake in SEB-stimulated human CD25 positive cells assessed as mean fluorescence intensity at 5 x 10^-8 M preincubated for 20 mins followed by growth in photosensitizer-free media for 30 mins by flow cytometric analysis relative to control. The conditions noted are these: 0.5 h, 0.05 µM.
As for `CN1CCC(C)(C)c2cc3c(cc21)[Se]c1cc2c(cc1=C3c1ccc(C(=S)N3CCCCC3)s1)C(C)(C)CC[N+]=2C.[Cl-]`, the Flu intensity worked out at 14500 a.u.

Tested on in a further data set: not listed separately
Briefly: N-octanol/water partition coefficient, logP of the compound at 23 degC after 1 hr by HPLC based shake flask method. The class given is physicochemical.
Settings: not given
The method, boiled down: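 Shake-flask method using 1-octanol: 3–5 min of mixing, then 1 h settling. Equilibration and measurement were at 23 °C, in triplicate.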
In the case of `CN1CCC(C)(C)c2cc3c(cc21)[Se]c1cc2c(cc1=C3c1ccc(C(=S)N3CCCCC3)s1)C(C)(C)CC[N+]=2C.[Cl-]`, the logP (as a rule, the decadic logarithm of the partition coefficient of the neutral form, usually between octanol and water) was determined as 3.7.

Tested on in the next data set: not listed separately
Briefly: Drug extrusion in SEB-stimulated human CD25 positive cells assessed as change in mean fluorescence intensity at 5 x 10^-8 M preincubated for 20 mins followed by growth in photosensitizer-free media for 30 mins by flow cytometric analysis relative to control. The conditions noted are these: 0.5 h, 0.05 µM. On the technique in general: A flow cytometer gives signals particle by particle.
Consider `CN1CCC(C)(C)c2cc3c(cc21)[Se]c1cc2c(cc1=C3c1ccc(C(=S)N3CCCCC3)s1)C(C)(C)CC[N+]=2C.[Cl-]`, for which the Activity is given as 16.4%.

A further data set concerns ABCB1. The experiment in a line: Permeability from basolateral to apical side in dog MDCK2-MDR1 cells expressing ABCB1 at 5 uM after 30 mins in absence of compound 15 by LC-MS/MS analysis. The format is ADME, cell-based, Canis lupus familiaris, MDCK-II. The conditions noted are these: MDCK-MDR1, read-out: permeability. The gist of the method:
as §1
In the case of `CN1CCC(C)(C)c2cc3c(cc21)[Se]c1cc2c(cc1=C3c1ccc(C(=S)N3CCCCC3)s1)C(C)(C)CC[N+]=2C.[Cl-]`, the Papp B→A at 0.5 h, 5 µM was 0.63 ×10⁻⁶ cm/s.

Tested on in the next data set: not listed separately
The experiment in a line: Drug uptake in SEB-stimulated human CD25 negative cells assessed as mean fluorescence intensity at 5 x 10^-8 M preincubated for 20 mins followed by growth in photosensitizer-free media for 30 mins by flow cytometric analysis relative to control. The conditions noted are these: 0.5 h, 0.05 µM.
As for `CN1CCC(C)(C)c2cc3c(cc21)[Se]c1cc2c(cc1=C3c1ccc(C(=S)N3CCCCC3)s1)C(C)(C)CC[N+]=2C.[Cl-]`, the Flu intensity worked out at 5400 a.u.

The test system of another data set is ABCB1. The experiment in a line: Permeability from apical to basolateral side in dog MDCK2-MDR1 cells expressing ABCB1 at 5 uM after 30 mins in absence of compound 15 by LC-MS/MS analysis. The format is ADME, cell-based, Canis lupus familiaris, MDCK-II. The conditions noted are these: MDCK-MDR1, read-out: permeability. The method, boiled down:
as §1
For `CN1CCC(C)(C)c2cc3c(cc21)[Se]c1cc2c(cc1=C3c1ccc(C(=S)N3CCCCC3)s1)C(C)(C)CC[N+]=2C.[Cl-]`, the Papp A→B at 0.5 h, 5 µM was 0.15 ×10⁻⁶ cm/s.

The subject of another data set is ABCB1. Briefly: Permeability from apical to basolateral side in dog MDCK2-MDR1 cells expressing ABCB1 at 5 uM after 30 mins in presence of compound 15 by LC-MS/MS analysis. The format is ADME, cell-based, Canis lupus familiaris, MDCK-II. The conditions noted are these: MDCK-MDR1, with compound 15 (concentration not stated), read-out: permeability. The method, boiled down: as §1
Take `CN1CCC(C)(C)c2cc3c(cc21)[Se]c1cc2c(cc1=C3c1ccc(C(=S)N3CCCCC3)s1)C(C)(C)CC[N+]=2C.[Cl-]`: the Papp A→B at 0.5 h, 5 µM amounted to 0.051 ×10⁻⁶ cm/s.

Tested on in a further data set: not listed separately
The experiment in a line: Drug extrusion in human CD8 positive cells assessed as change in mean fluorescence intensity at 5 x 10^-8 M preincubated for 20 mins followed by growth in photosensitizer-free media for 30 mins by flow cytometric analysis relative to control. The conditions noted are these: 0.5 h, 0.05 µM. The format is cell-based.
`CN1CCC(C)(C)c2cc3c(cc21)[Se]c1cc2c(cc1=C3c1ccc(C(=S)N3CCCCC3)s1)C(C)(C)CC[N+]=2C.[Cl-]`: the Activity turned out to be 57.5%.

Tested on in another data set: not listed separately
Briefly: Drug extrusion in SEB-stimulated human CD25 positive cells assessed as mean fluorescence intensity at 5 x 10^-8 M preincubated for 20 mins followed by growth in photosensitizer-free media for 30 mins by flow cytometric analysis relative to control. The conditions noted are these: 0.5 h, 0.05 µM.
For the compound `CN1CCC(C)(C)c2cc3c(cc21)[Se]c1cc2c(cc1=C3c1ccc(C(=S)N3CCCCC3)s1)C(C)(C)CC[N+]=2C.[Cl-]`, the Flu intensity is recorded as 12100 a.u.

Tested on in the next data set: not listed separately
Briefly: Phototoxicity human CD3 positive cells co-cultured with GFP expressing human HUT78 cells assessed as cell survival at 7.5 x 10^-8 M preincubated 20 mins in photosensitizer media followed by growth in photosensitizer-free media for 30 mins measured 18 hrs after exposure to 5 J/cm2 irradiation by FACS analysis. The class given is cell-based. The conditions noted are these: read-out: Survival. The gist of the method:
as §2
Turning to `CN1CCC(C)(C)c2cc3c(cc21)[Se]c1cc2c(cc1=C3c1ccc(C(=S)N3CCCCC3)s1)C(C)(C)CC[N+]=2C.[Cl-]`, the viability at 18 h, 0.075 µM was 1.5%.

Another data set concerns HuT78. Briefly: Drug uptake in GFP expressing human HUT78 cells co-cultured with non-stimulated human PBMC cells assessed as change in mean fluorescence intensity at 7.5 x 10^-8 M after 20 mins followed by growth in photosensitizer-free media for 30 mins by flow cytometric analysis relative to control. The class given is cell-based. To be noted: hut78, 0.5 h, 0.075 µM.
With `CN1CCC(C)(C)c2cc3c(cc21)[Se]c1cc2c(cc1=C3c1ccc(C(=S)N3CCCCC3)s1)C(C)(C)CC[N+]=2C.[Cl-]`, the Activity came to 34.6%.

The next data set concerns HuT78. To be noted: human, hut78, 0.5 h, 0.075 µM.
The compound `CN1CCC(C)(C)c2cc3c(cc21)[Se]c1cc2c(cc1=C3c1ccc(C(=S)N3CCCCC3)s1)C(C)(C)CC[N+]=2C.[Cl-]` had a Flu intensity of 13800 a.u.

In another data set the test system is HuT78. The conditions noted are these: human, hut78, 0.5 h, 0.075 µM. This is another data set of the same source.
Take `CN1CCC(C)(C)c2cc3c(cc21)[Se]c1cc2c(cc1=C3c1ccc(C(=S)N3CCCCC3)s1)C(C)(C)CC[N+]=2C.[Cl-]`: the Flu intensity was found to be 11700 a.u.

Tested on in the next data set: not listed separately
The experiment in a line: Drug extrusion in human CD3 positive cells assessed as change in mean fluorescence intensity at 5 x 10^-8 M preincubated for 20 mins followed by growth in photosensitizer-free media for 30 mins by flow cytometric analysis relative to control. To be noted: 0.5 h, 0.05 µM. The format is cell-based.
With `CN1CCC(C)(C)c2cc3c(cc21)[Se]c1cc2c(cc1=C3c1ccc(C(=S)N3CCCCC3)s1)C(C)(C)CC[N+]=2C.[Cl-]`, the Activity is on record as 40.1%.

Tested on in another data set: not listed separately
Briefly: Drug extrusion in SEB-stimulated human CD25 negative cells assessed as mean fluorescence intensity at 5 x 10^-8 M preincubated for 20 mins followed by growth in photosensitizer-free media for 30 mins by flow cytometric analysis relative to control. To be noted: 0.5 h, 0.05 µM.
Take `CN1CCC(C)(C)c2cc3c(cc21)[Se]c1cc2c(cc1=C3c1ccc(C(=S)N3CCCCC3)s1)C(C)(C)CC[N+]=2C.[Cl-]`: the Flu intensity is on record as 3700 a.u.

The next data set has as its system ABCB1. Briefly: Permeability from basolateral to apical side in dog MDCK2-MDR1 cells expressing ABCB1 at 5 uM after 30 mins in presence of compound 15 by LC-MS/MS analysis. The conditions noted are these: MDCK-MDR1, with compound 15 (concentration not stated), read-out: permeability. The class given is ADME, cell-based, Canis lupus familiaris, MDCK-II. The method, boiled down: as §1
For the compound `CN1CCC(C)(C)c2cc3c(cc21)[Se]c1cc2c(cc1=C3c1ccc(C(=S)N3CCCCC3)s1)C(C)(C)CC[N+]=2C.[Cl-]`, the Papp B→A at 0.5 h, 5 µM came to 0.013 ×10⁻⁶ cm/s.

Tested on in the next data set: not listed separately
The experiment in a line: Drug extrusion in human CD4 positive cells assessed as change in mean fluorescence intensity at 5 x 10^-8 M preincubated for 20 mins followed by growth in photosensitizer-free media for 30 mins by flow cytometric analysis relative to control. The class given is cell-based. To be noted: 0.5 h, 0.05 µM.
For the compound `CN1CCC(C)(C)c2cc3c(cc21)[Se]c1cc2c(cc1=C3c1ccc(C(=S)N3CCCCC3)s1)C(C)(C)CC[N+]=2C.[Cl-]`, the Activity came to 42.8%.

Tested on in another data set: not listed separately
The experiment in a line: Drug extrusion in SEB-stimulated human CD25 negative cells assessed as change in mean fluorescence intensity at 5 x 10^-8 M preincubated for 20 mins followed by growth in photosensitizer-free media for 30 mins by flow cytometric analysis relative to control. To be noted: 0.5 h, 0.05 µM.
Take `CN1CCC(C)(C)c2cc3c(cc21)[Se]c1cc2c(cc1=C3c1ccc(C(=S)N3CCCCC3)s1)C(C)(C)CC[N+]=2C.[Cl-]`: the Activity is given as 30.7%.
